Kir21 block – inhibitors of mouse Kir2.1 inward-rectifier potassium channel. HEK293-Kir2.1, FluxOR thallium flux fluorescence; hits give low values. B-score at 10 µM. actives 0.85% (n = 310,000). AID 1672, 2009;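 active = fluorescence ratio B-score at or below minus 3 SD of library scores, with starting-brightness B-score within 2 SD, cut at about -4.2 in these data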;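 note: channel flux triggered by added potassium and thallium sulfate stimulus; B-score of peak minus minimum fluorescence over baseline after thallium stimulus; more negative B-score means stronger Kir2.1 block with less thallium influx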
TRPC6 act – mouse TRPC6 channel activators, primary screen, cell-based, HEK293, membrane potential dye; HEK293-TRPC6 membrane potential dye fluorescence; hits give high values; B-score at 10 µM; actives 0.13% (n = 310,000); Short transient receptor potential channel 6 (Mus musculus), Q61143; AID 2550, 2010;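 active = B-score of the integrated fluorescence ratio above library mean plus 3 SD, and starting fluorescence ratio within library mean plus 5 SD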;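 note: higher score means more depolarization so channel activation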
TRPC4 PAM – positive allosteric modulators of TRPC4, primary screen, cell-based, mouse TRPC4beta, HEK293 mu-opioid, Fluo-4 calcium. B-score at 10 µM. Short transient receptor potential channel 4 (Mus musculus), Q9QUQ5. actives 0.42% (n = 310,000). DAMGO EC20, Fluo-4 Ca2+ flux; hits give high values;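 active = B-score of calcium response area above 5 SD of library B-scores, with initial fluorescence ratio within 5 SD of library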
TRPC4 act – activators of mouse TRPC4 channel, primary screen, Fluo4 calcium, HEK293 TRPC4beta/mu-opioid cells | B-score at 10 µM | AID 2237, 2010 | actives 0.49% (n = 310,000) | Fluo4 calcium fluorescence; hits give high values | Short transient receptor potential channel 4 (Mus musculus), Q9QUQ5;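 active = B-score above 5 SD of library B-scores, and initial fluorescence ratio not above library mean plus 5 SD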;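 note: positive B-score marks a calcium rise read as TRPC4 activation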
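System: HEK293 cells stably co-expressing mouse TRPC4beta and mu-opioid receptor; Schedule: Fluo4 dye loading 45 min at room temperature, 110 s recording; Detection: Fluo4 fluorescence, kinetic; Evaluation: B-scored integrated calcium fluorescence ratio; Controls: buffer (low) and maximal DAMGO (high).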
TRPC4 block – inhibitors of mouse TRPC4 channel, primary screen, Fluo4 calcium, HEK293 TRPC4beta/mu-opioid cells. actives 0.39% (n = 300,000). Short transient receptor potential channel 4 (Mus musculus), Q9QUQ5. B-score at 10 µM. DAMGO-evoked Fluo4 calcium flux; hits give low values;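 active = B-score over 3 SD under the library average, no early fluorescence shift, positive overall ratio signal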
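test system = HEK293 cells with stable TRPC4beta plus mu-opioid receptor expression | detection = Fluo4 Ca2+ flux fluorescence | read-out = integrated fluorescence ratio relative to baseline, converted to per-well B score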
TRPC6 inhibitor – mouse TRPC6 channel inhibitors, primary screen, cell-based, HEK293, membrane potential dye; Short transient receptor potential channel 6 (Mus musculus), Q61143; actives 1.1% (n = 310,000); B-score at 10 µM; ACh-evoked depolarization; hits give low values;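 active = B-score under library mean minus 3 SD, initial fluorescence not abnormally high, positive integrated signal ratio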;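 note: B-score derived from integrated fluorescence ratio over the kinetic read; more negative B-score means stronger inhibition of depolarization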
TRPC4 sel inh 2 – second check of whether TRPC6 inhibitors also affect mouse TRPC4; shares compounds with TRPC6 inhibitor; HEK293 TRPC4/MOR, membrane potential dye fluorescence; channel activated by saturating DAMGO dose; inhibition, % at 10 µM; actives 42% (n = 920);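 active = compounds whose fluorescence signal differed from control wells by over 3 SD, either direction, in both duplicate plates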
TRPC4 spec – mouse TRPC4 modulation by TRPC6 hits, confirmation, selectivity assay for TRPC6 inhibitor project, cell-based, HEK293 TRPC4/mu-opioid, membrane potential dye; shares compounds with TRPC6 inhibitor; membrane potential fluorescence; activity change, negative = inhibition, % at 10 µM; actives 61% (n = 920); AID 2777, 2010;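 active = rise or fall in signal beyond 3 SD of buffer-only wells in both replicate plates, either sign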;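 note: integrated kinetic ratio of fluorescence range over baseline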
HEK293 MPD ctr 2-1 – nonspecific membrane potential effects, parental HEK293, confirmation, counter-screen for TRPC6 inhibitor project, cell-based, second counter screen; signal change vs control, % at 10 µM; actives 31% (n = 920); parental HEK293 membrane potential dye fluorescence; maximal acetylcholine challenge after compound addition; shares compounds with TRPC6 inhibitor; AID 2779, 2010;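 active = membrane potential signal moving either way by over 3 SD of the maximum-effect control, in both duplicate plates, meaning non-specific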
HEK293 MPD ctr-1 – membrane potential modulation in parental HEK293, confirmation, counter-screen for TRPC6 inhibitor project, cell-based; shares compounds with TRPC6 inhibitor; parental HEK293 membrane potential dye fluorescence; membrane potential signal change, % at 10 µM; actives 60% (n = 920); AID 2780, 2010;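 active = membrane potential signal shifting up or down by more than 3 SD of buffer-only wells, on both duplicate plates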
HEK293 MPD ctr-2 – parental HEK293 membrane potential modulation, confirmation, counter-screen for TRPC6 modulator project, cell-based | actives 51% (n = 2,400) | membrane potential signal change, % at 10 µM | membrane potential dye fluorescence | shares compounds with TRPC6 inhibitor;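 active = membrane potential signal moves up or down beyond 5 SD from buffer-only wells, on both duplicate plates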
HEK293 MPD ctr 2-2 – second check of TRPC6 modulator effects in parental HEK293 cells | shares compounds with TRPC6 inhibitor | AID 488926 | actives 14% (n = 2,400) | inhibition, % at 10 µM | membrane potential dye fluorescence; after compound, maximal acetylcholine stimulation;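 active = membrane potential signal drops by more than 5 SD from the mean control signal, in both duplicate plates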
TRPC4 ctr mod – TRPC4 modulation by TRPC6 hit compounds, confirmation, selectivity assay for TRPC6 modulator project, cell-based, HEK293 TRPC4/mu-opioid, membrane potential dye, mouse | shares compounds with TRPC6 inhibitor | membrane potential fluorescence | percent change from control (negative = decrease, positive = increase), % at 10 µM | actives 69% (n = 2,400);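 active = membrane potential signal moved up or down beyond 5 SD of buffer control wells, in both duplicate plates, actives on both sides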
TRPC4 ctr inh 2 – mouse TRPC4 off-target activity of TRPC6 modulators, second screen. HEK293 TRPC4/mu-opioid, membrane potential dye fluorescence; stimulated with maximal-effect DAMGO. actives 55% (n = 2,400). inhibition, % at 10 µM. shares compounds with TRPC6 inhibitor;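 active = drop in membrane potential signal beyond 5 SD of the control wells in both duplicate plates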;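 note: TRPC4 counter screen for TRPC6 hits run under conditions tuned for TRPC6 not TRPC4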
TRPC6 block conf – mouse TRPC6 channel inhibitors, confirmation, HEK293 cells, membrane potential dye, duplicate | shares compounds with TRPC6 inhibitor | ACh-evoked depolarization | inhibition, % at 10 µM | actives 43% (n = 3,300);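 active = fluorescence ratio falls more than 5 SD below the full-stimulation control mean, in both duplicate runs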;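 note: integrated fluorescence ratio of peak minus minimum over baseline after agonist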
TRPC6 act confirm – mouse TRPC6 channel activators, confirmation, HEK293 cells, membrane potential dye, duplicate. shares compounds with TRPC6 inhibitor. HEK293-TRPC6 membrane potential dye fluorescence, FDSS. activation, % at 10 µM. actives 11% (n = 2,800). AID 488961, 2010;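 active = ratio signal rise beyond 5 SD above unstimulated control wells' mean, seen in both duplicate runs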
Each line names hits and unclear results; the compound was inactive in the other large screens (follow-up assays come after a bar, where shown). Rows were chosen to be rich in hits. Some 3% of all compounds tested hit in one or more screens of this group.

CCCn1c(=N)c(C#N)cc2c(=O)n3cccc(C)c3nc21	none
CCOC(=O)c1cnc2ccc(C)cc2c1Nc1ccc(N2CCOCC2)cc1	TRPC6 inhibitor -5.73 | HEK293 MPD ctr-2 -154.5% | HEK293 MPD ctr 2-2 68.5% | TRPC4 ctr mod -32.5% | TRPC4 ctr inh 2 44.0% | TRPC6 block conf 67.5% | TRPC6 act confirm inactive
Cc1ccc(OS(=O)(=O)c2c(C)nn(C)c2Cl)c(C)c1	TRPC6 inhibitor -6.5 | HEK293 MPD ctr-2 inactive | HEK293 MPD ctr 2-2 inactive | TRPC4 ctr mod inactive | TRPC4 ctr inh 2 inactive | TRPC6 block conf 72% | TRPC6 act confirm inactive
O=C(NNC(=O)c1sc2ccccc2c1Cl)Nc1ccc(Cl)cc1	none
O=C1CSC2(C(=O)N3CCCc4cccc2c43)N1c1cccc(C(F)(F)F)c1 (stereo not drawn)	none
CCOC(=O)Cn1nc(C)c(NC(=O)c2ccc(Cl)c([N+](=O)[O-])c2)c1C	none
COc1ccccc1N1N=C(c2ccc([N+](=O)[O-])cc2)CC1c1ccccc1 (stereo not drawn)	TRPC6 act 13 | HEK293 MPD ctr-2 inactive | HEK293 MPD ctr 2-2 inactive | TRPC4 ctr mod 23% | TRPC4 ctr inh 2 inactive | TRPC6 block conf inactive | TRPC6 act confirm 44%

Compound activity: PubChem, Johns Hopkins Ion Channel Center
